Measured values as given in ChEMBL document CHEMBL2062515, “Synthesis and evaluation of novel radioligands for positron emission tomography imaging of metabotropic glutamate receptor subtype 1 (mGluR1) in rodent brain” (J Med Chem, 2012).

Key:
[1] = test system: Striatum; experiment: Drug uptake in Sprague-Dawley rat striatum at 17 MBq administered as bolus infusion by PET analysis in presence of JNJ16259685; format: ADME, organism-based; details: in vivo, iv
[2] = test system: Cerebellum; experiment: Drug uptake in Sprague-Dawley rat cerebellum at 17 MBq administered as bolus infusion by PET analysis in presence of JNJ16259685; format: ADME, organism-based; details: in vivo, iv
[3] = test system: Mus musculus; experiment: Biodistribution in mouse testis at 4.8 MBq/140 uL, iv after 60 mins by gamma counting; format: ADME, organism-based; details: in vivo, 1 h
Outline: (§1)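 [¹¹C]radioligand in saline (4.8 MBq/140 μL, 40 pmol) injected via tail vein; four mice per time point killed by cervical dislocation at 1, 5, 15, 30, 60 min. Tissues (small intestine including contents) removed, counted in autogamma counter, decay-corrected, expressed as % injected dose per gram wet tissue; mean SE, n = 4.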

[4] = test system: Liver; experiment: Biodistribution in mouse liver at 4.8 MBq/140 uL, iv after 1 min by gamma counting; format: ADME, organism-based; details: in vivo
Outline: (§2)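 Mice received the radioligand in saline by tail vein (4.8 MBq/140 μL, 40 pmol). Four mice per time point were killed by cervical dislocation at 1, 5, 15, 30 and 60 min. Tissues were removed quickly and counted in an autogamma counter. Data are decay-corrected % injected dose per gram of wet tissue, mean ± SE, n = 4.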

[5] = test system: Mus musculus; experiment: Biodistribution in mouse testis at 4.8 MBq/140 uL, iv after 30 mins by gamma counting; format: ADME, organism-based; details: in vivo, 0.5 h; outline: as §1
[6] = test system: Liver; experiment: Biodistribution in mouse liver at 4.8 MBq/140 uL, iv after 15 mins by gamma counting; format: ADME, organism-based; details: in vivo, 0.25 h; outline: as §2
[7] = test system: Spleen; experiment: Biodistribution in mouse spleen at 4.8 MBq/140 uL, iv after 15 mins by gamma counting; format: ADME, organism-based; details: in vivo, 0.25 h; outline: as §1
[8] = test system: Striatum; experiment: Drug uptake in Sprague-Dawley rat striatum at 17 MBq administered as bolus infusion by PET analysis in presence of N-[4-[6-(isopropylamino)pyrimidin-4-yl]-1,3-thiazol-2-yl]-4-methoxy-N-methylbenzamide; format: ADME, organism-based; details: in vivo, iv
[9] = test system: Blood; experiment: Biodistribution in mouse blood at 4.8 MBq/140 uL, iv after 15 mins by gamma counting; format: ADME, organism-based; details: in vivo, 0.25 h; outline: as §2
[10] = test system: Blood; experiment: Biodistribution in mouse blood at 4.8 MBq/140 uL, iv after 60 mins by gamma counting; format: ADME, organism-based; details: in vivo, 1 h; outline: as §2
[11] = test system: Heart; experiment: Biodistribution in mouse heart at 4.8 MBq/140 uL, iv after 1 min by gamma counting; format: ADME, organism-based; details: in vivo; outline: as §2
[12] = test system: Heart; experiment: Biodistribution in mouse heart at 4.8 MBq/140 uL, iv after 60 mins by gamma counting; format: ADME, organism-based; details: in vivo, 1 h; outline: as §2
[13] = test system: Plasma; experiment: Metabolic stability in Sprague-Dawley rat plasma assessed as compound remaining after 90 mins; format: ADME, cell-free; details: 1.5 h
[14] = test system: Thalamus; experiment: Drug uptake in Sprague-Dawley rat thalamus at 16 MBq administered as bolus infusion after 45 mins by PET analysis; format: ADME, organism-based; details: in vivo, iv, 0.75 h
[15] = test system: Muscle tissue; experiment: Biodistribution in mouse muscle at 4.8 MBq/140 uL, iv after 15 mins by gamma counting; format: ADME, organism-based; details: in vivo, 0.25 h; outline: as §2
[16] = test system: Muscle tissue; experiment: Biodistribution in mouse muscle at 4.8 MBq/140 uL, iv after 60 mins by gamma counting; format: ADME, organism-based; details: in vivo, 1 h; outline: as §1
[17] = test system: Mus musculus; experiment: Biodistribution in mouse small intestine at 4.8 MBq/140 uL, iv after 15 mins by gamma counting; format: ADME, organism-based; details: in vivo, 0.25 h; outline: as §1
[18] = test system: Blood; experiment: Biodistribution in mouse blood at 4.8 MBq/140 uL, iv after 30 mins by gamma counting; format: ADME, organism-based; details: in vivo, 0.5 h; outline: as §2
[19] = test system: Cerebellum; experiment: Drug uptake in Sprague-Dawley rat cerebellum at 17 MBq administered as bolus infusion after 45 mins post injection by PET analysis relative to control in presence of N-[4-[6-(isopropylamino)pyrimidin-4-yl]-1,3-thiazol-2-yl]-4-methoxy-N-methylbenzamide; format: ADME, organism-based; details: in vivo, iv, 0.75 h
[20] = test system: Brain; experiment: Drug uptake in mGluR1 knockout mouse brain at 17 MBq, iv up to 60 mins by PET analysis; format: ADME, organism-based; details: in vivo, 1 h
[21] = test system: Spleen; experiment: Biodistribution in mouse spleen at 4.8 MBq/140 uL, iv after 1 min by gamma counting; format: ADME, organism-based; details: in vivo; outline: as §1
[22] = test system: Muscle tissue; experiment: Biodistribution in mouse muscle at 4.8 MBq/140 uL, iv after 1 min by gamma counting; format: ADME, organism-based; details: in vivo; outline: as §2
[23] = test system: Liver; experiment: Biodistribution in mouse liver at 4.8 MBq/140 uL, iv after 5 mins by gamma counting; format: ADME, organism-based; details: in vivo; outline: as §2
[24] = test system: Heart; experiment: Biodistribution in mouse heart at 4.8 MBq/140 uL, iv after 30 mins by gamma counting; format: ADME, organism-based; details: in vivo, 0.5 h; outline: as §2
[25] = test system: Spleen; experiment: Biodistribution in mouse spleen at 4.8 MBq/140 uL, iv after 5 mins by gamma counting; format: ADME, organism-based; details: in vivo; outline: as §1
[26] = test system: Cerebellum; experiment: Drug uptake in wild type mouse cerebellum at 17 MBq, iv up to 60 mins by PET analysis; format: ADME, organism-based; details: in vivo, 1 h
[27] = test system: Lung; experiment: Biodistribution in mouse lung at 4.8 MBq/140 uL, iv after 5 mins by gamma counting; format: ADME, organism-based; details: in vivo; outline: as §2
[28] = test system: Kidney; experiment: Biodistribution in mouse kidney at 4.8 MBq/140 uL, iv after 60 mins by gamma counting; format: ADME, organism-based; details: in vivo, 1 h; outline: as §2
[29] = test system: Blood; experiment: Biodistribution in mouse blood at 4.8 MBq/140 uL, iv after 5 mins by gamma counting; format: ADME, organism-based; details: in vivo; outline: as §2
[30] = test system: Mus musculus; experiment: Biodistribution in mouse testis at 4.8 MBq/140 uL, iv after 1 min by gamma counting; format: ADME, organism-based; details: in vivo; outline: as §1
[31] = test system: Brain; experiment: Biodistribution in mouse brain at 4.8 MBq/140 uL, iv after 5 mins by gamma counting; format: ADME, organism-based; details: in vivo; outline: as §2
[32] = test system: Heart; experiment: Biodistribution in mouse heart at 4.8 MBq/140 uL, iv after 15 mins by gamma counting; format: ADME, organism-based; details: in vivo, 0.25 h; outline: as §2
[33] = test system: Cerebellum; experiment: Drug uptake in Sprague-Dawley rat cerebellum at 16 MBq administered as bolus infusion after 45 mins post injection by PET analysis; format: ADME, organism-based; details: in vivo, iv, 0.75 h
[34] = Ratio of drug uptake in cerebellum to pons of Sprague-Dawley rat at 16 MBq administered as bolus infusion; details: in vivo, iv
[35] = test system: Heart; experiment: Biodistribution in mouse heart at 4.8 MBq/140 uL, iv after 5 mins by gamma counting; format: ADME, organism-based; details: in vivo; outline: as §2
[36] = test system: Brain; experiment: Biodistribution in mouse brain at 4.8 MBq/140 uL, iv after 30 mins by gamma counting; format: ADME, organism-based; details: in vivo, 0.5 h; outline: as §2
[37] = test system: Cerebellum; experiment: Drug uptake in Sprague-Dawley rat cerebellum at 16 MBq administered as bolus infusion after 90 mins by PET analysis; format: ADME, organism-based; details: in vivo, iv, 1.5 h
[38] = test system: Liver; experiment: Biodistribution in mouse liver at 4.8 MBq/140 uL, iv after 30 mins by gamma counting; format: ADME, organism-based; details: in vivo, 0.5 h; outline: as §2
[39] = Ratio of drug uptake in thalamus to pons of Sprague-Dawley rat at 16 MBq administered as bolus infusion; details: in vivo, iv
[40] = test system: Striatum; experiment: Drug uptake in Sprague-Dawley rat striatum at 16 MBq administered as bolus infusion after 90 mins by PET analysis; format: ADME, organism-based; details: in vivo, iv, 1.5 h
[41] = test system: Kidney; experiment: Biodistribution in mouse kidney at 4.8 MBq/140 uL, iv after 30 mins by gamma counting; format: ADME, organism-based; details: in vivo, 0.5 h; outline: as §2
[42] = test system: Lung; experiment: Biodistribution in mouse lung at 4.8 MBq/140 uL, iv after 30 mins by gamma counting; format: ADME, organism-based; details: in vivo, 0.5 h; outline: as §2
[43] = test system: Lung; experiment: Biodistribution in mouse lung at 4.8 MBq/140 uL, iv after 60 mins by gamma counting; format: ADME, organism-based; details: in vivo, 1 h; outline: as §2
[44] = test system: Mus musculus; experiment: Biodistribution in mouse testis at 4.8 MBq/140 uL, iv after 5 mins by gamma counting; format: ADME, organism-based; details: in vivo; outline: as §1

With CC(C)Nc1cc(-c2csc(N(C)C(=O)c3ccc(O[11CH3])cc3)n2)ncn1 the Drug uptake [1] was “Not Active”, the Drug uptake [2] was “Not Active” and the Drug uptake [3] was 0.33 % ID/g. It also gave a Drug uptake [4] of 8.16 % ID/g, a Drug uptake [5] of 0.38 % ID/g and a Drug uptake [6] of 5.57 % ID/g. The Drug uptake [7] was 1.98 % ID/g, the Drug uptake [8] was “Not Active” and the Drug uptake [9] was 0.96 % ID/g. The Drug uptake [10] was 0.64 % ID/g, the Drug uptake [11] was 4.63 % ID/g and the Drug uptake [12] was 0.81 % ID/g. The Stability [13] was “Unstable”, the Drug uptake [14] was “Active” and the Drug uptake [15] was 0.95 % ID/g. For the same compound, the Drug uptake [16] was 0.52 % ID/g, the Drug uptake [17] was 4.98 % ID/g and the Drug uptake [18] was 0.67 % ID/g. For the same compound, the Drug uptake [19] was “Active”, the Drug uptake [20] was “Not Active” and the Drug uptake [21] was 1.97 % ID/g. It also gave a Drug uptake [22] of 2.04 % ID/g, a Drug uptake [23] of 8.34 % ID/g and a Drug uptake [24] of 0.91 % ID/g. For the same compound, the Drug uptake [25] was 1.96 % ID/g, the Drug uptake [26] was “Active” and the Drug uptake [27] was 2.9 % ID/g. It also gave a Drug uptake [28] of 2.92 % ID/g, a Drug uptake [29] of 1.95 % ID/g and a Drug uptake [30] of 0.72 % ID/g. The Drug uptake [31] was 3.21 % ID/g, the Drug uptake [32] was 1.19 % ID/g and the Drug uptake [33] was “Active”. For the same compound, the Ratio [34] was 6.98, the Drug uptake [35] was 2.09 % ID/g and the Drug uptake [36] was 2.38 % ID/g. The Drug uptake [37] was 90%, the Drug uptake [38] was 4.68 % ID/g and the Ratio [39] was 5.05. It also gave a Drug uptake [40] of 80%, a Drug uptake [41] of 3.32 % ID/g and a Drug uptake [42] of 1.92 % ID/g. The Drug uptake [43] was 1.57 % ID/g and the Drug uptake [44] was 0.83 % ID/g.
